# Source: PubChem (several laboratories)
# PABP FP inh: blocks human PABP binding to poly(A) RNA. inhibition, % at 35 µM. AID 2014. 290,000 tested, 1% active. P11940. fluorescence polarization;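 also: calls also rest on retests at 20 µM and on dose response follow-up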
# eIF4H inh: inhibitors of RNA binding by human eIF4H. Q15056. eIF4H fluorescence polarization binding assay. inhibition, % at 35 µM. 290,000 tested, 0.94% active. AID 2012;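 also: calls also rest on retests at 20 µM and on dose response follow-up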
# FID counter: fluorescent intercalator displacement, NS3 helicase counter-screen; 290,000 tested, 0.17% active; DNA fluorescent intercalator displacement, fluorescence; inhibition, % at 7.9 µM; in the data active = inhibition above about 37%;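 also: 0% = vehicle and 100% = reference compound; higher means more ethidium bromide displaced from hairpin DNA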
# core dimer inh: blocks dimerization of HCV core protein. AID 1899. 300,000 tested, 0.33% active. inhibition, % at 5 µM. TR-FRET GST/Flag-core106 dimerization, 1536-well;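 active = inhibition above the mean of all tested compounds plus 3 SD, set per screening campaign, cut at about 45% in these data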
#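 System: GST-tagged and Flag-tagged HCV core protein residues 1-106 / Input: core106 proteins, GST 13.5 nM and Flag 17 nM / Buffer or medium: KF-containing HEPES buffer, pH 7.45, DTT, CHAPS, BSA / Probe or stimulus: Eu-anti-GST and XL665-anti-Flag labelled anti-tag antibodies / Schedule: 4 h, 22.5 °C incubation / Technique: TR-FRET 671 and 617 nm emission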
# HCV NS3 hel inh: blocks Hepatitis C virus NS3 helicase unwinding; NS3 helicase DNA unwinding, Cy5 molecular beacon fluorescence; inhibition, % at 10.9 µM; AID 1800; 290,000 tested, 0.56% active;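 active = inhibition above the mean of all tested compounds plus 3 SD, set per campaign, cut at about 35% in these data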;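 also: 0% = DMSO wells and 100% = thioflavine S control wells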
#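 assay system = NS3 helicase fragment of HCV | buffer or medium = MOPS pH 6.5, MgCl2, DTT, Tween20, BSA | timing = 60 min unwinding reaction at 25 °C after ATP addition | signal = Cy5 beacon fluorescence read at start and 1 h | read-out basis = % inhibition of unwinding | control set = low DMSO, high thioflavine S at 110 µM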
# MLLE-PAM2 inh: inhibitors of microRNA-mediated deadenylation, human PABP1 MLLE binding. GST-MLLE / FITC-PAM2 fluorescence polarization. inhibition, % at 20 µM. 360,000 tested, 0.36% active; in the data active = inhibition above about 35%, passing the limit was not always enough;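 also: plate controls were DMSO wells with GST-MLLE for no effect and wells lacking GST-MLLE protein for full effect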
# Active calls of the source: *; ? = inconclusive; nt = no result given; + = active, no number. Hits are enriched below; roughly 2% of the tested compounds scored in any of these assays. Unless noted, no rule for the calls is given here.
SMILES,PABP FP inh,eIF4H inh,FID counter,core dimer inh,HCV NS3 hel inh,MLLE-PAM2 inh
N#Cc1c(NC(=O)CSc2ncnc3sccc23)oc(-c2ccco2)c1-c1ccco1,?,?,-13,50*,26,-27
O=C(/C=C/c1ccc(OCCCF)cc1)Nc1ccnc(-c2cccnc2)n1,+,102*,3,7,8,-63
Nc1c(/C=C2/C=CC(=O)C(O)=C2)c(=O)nc2sc(CC(=O)N3CCCC3)nn12,22*,55*,-29,-9,3,-34
CCOC(=O)c1cc2c(=O)n3ccccc3nc2n(Cc2ccco2)c1=NC(=O)c1ccccc1OCC,-6,90*,-15,11,14,-1
C[C@@H]1CN([C@H](C)CO)C(=O)CCCn2nncc2CO[C@@H]1CN(C)C(=O)Nc1ccc(N2CCCCC2)cc1,nt,nt,nt,nt,nt,-27
O=C(Nc1ccc2nc(-c3ccco3)c(-c3ccco3)nc2c1)N1CCN(c2ccccn2)CC1,+,106*,-16,25,17,49*
O=C(Nc1ccc(-n2cccn2)cc1)C1CCCCN1Cc1cccc2c1OCO2 (centres undefined),8,-2,2,-12,3,8
O=C(O)c1cccc(-n2cccc2/C=C\[N+](=O)[O-])c1,58*,99,18,-2,28,-53
COc1ccccc1NC(=O)CSc1nc(N)c(C#N)cc1C#N,-1,87*,-2,15,-3,-73
CCN(C(=S)NC(=O)c1ccco1)c1cccc2ccccc12,nt,nt,nt,nt,nt,14
CC(=O)c1sc(NCc2ccc(C)cc2)nc1C,0,5,-10,6,3,-1
COc1ccc(NC(=O)/C=C/c2c(Cl)nc3ccccn23)cc1,76*,1.5*,-10,4,12,-13
O=c1/c(=C/c2ccco2)sc2n1CN(c1cccc(Br)c1)CN=2,74*,51*,-1,11,-1,-83
CCCCCCC(=O)N(O)C1CC(=O)N(c2ccc(Cl)cc2)C1=O (centres undefined),4,-12,-18,8,4,23
O=C(NCc1ccccc1)C1=C[C@@H](c2ccccc2)C[C@@H](OCc2ccc(CO)cc2)O1,-3,-4,-24,9,-6,-9
Cc1ccc(CSc2cc(C)[nH]c(=O)n2)cc1,-4,13,-13,53*,24,-42
O=C(Nc1cccc(S(=O)(=O)NC2=NCCCCC2)c1)c1cc(-c2ccncc2)nc2ccccc12,5,5,-28,15,4,-21
COC(=O)COc1ccc(S(=O)(=O)N2CCN(c3ccccc3)CC2)cc1,2,2,-16,1,-5,-1
C[C@H]1CN([C@@H](C)CO)C(=O)c2cc(Br)cnc2O[C@H]1CN(C)C(=O)C1CCC1,nt,nt,nt,nt,nt,-5
Cc1ccc2cc(CCNC(=O)c3ccco3)c(=O)[nH]c2c1C,124*,?,-16,-8,-1,9
COc1ccc(OC)c(/C=C/C(=O)N2C(=O)c3cccc(N)c3C2=O)c1,-2,8,-7,9,16,40*
COc1ccc(/C(O)=C2/C(=O)C(=O)N(CC3CCCO3)C2c2ccc(O)c(OC)c2)cc1 (centres undefined),76*,+,2,-5,-1,17
COC(=O)C1=C(C)N(c2ccc(C)c(C)c2)/C(=C/c2ccco2)C1=O,54,18*,-6,11,14,-23
Cc1ccc(C(=O)NC(=S)Nc2ccc(N3CCN(C(=O)c4ccco4)CC3)cc2)cc1,6,-6,-28,12,-21,40*
N#C/C(=C\c1ccc[nH]1)C(=O)Nc1ccccc1[N+](=O)[O-],57*,79*,13,22,0,-17
SMILES,PABP FP inh,eIF4H inh,FID counter,core dimer inh,HCV NS3 hel inh,MLLE-PAM2 inh
CCCN1C(=O)/C(=c2\s/c(=C3\C=Cc4ccccc4N3CC)c(=O)n2-c2ccccc2)SC1=S,-20,5,-2,-7,-1,nt
O=C(CCNS(=O)(=O)c1ccccc1)OCc1ccc([N+](=O)[O-])cc1,nt,nt,nt,nt,nt,-3
COc1ccc(OC)c(S(=O)(=O)NCC(c2cccs2)N2CCc3ccccc3C2)c1 (centres undefined),nt,nt,nt,2,nt,1
CCOC(=O)c1cc2c(=O)n3ccccc3nc2n(Cc2ccco2)c1=NC(=O)c1ccc(OC)cc1,-6,17,-33,28,23,-42
Cc1c(Cl)c(C(=O)N2CCCCCC2)nn1C,3,-1,-5,0,-6,16
O=C(/C=C/c1ccc(O)c(O)c1)c1ccc(S(=O)(=O)N2CCCCCC2)cc1,-13,90*,-4,40,25,-7
Cc1cccc(NC(=O)N2CCCC(CNC(=O)c3ccccc3Cl)C2)c1C (centres undefined),-3,-13,-13,9,-4,-2
COc1ccc(NC(=O)CSc2ccc([N+](=O)[O-])cc2)cc1S(=O)(=O)N1CCOCC1,nt,nt,nt,nt,nt,41*
Cc1cc(C)c2nc(N3C(=O)C(O)=C(C(=O)c4ccco4)C3c3ccco3)sc2c1 (centres undefined),37,66*,-19,12,9,4
O=C(NC(=S)NNS(=O)(=O)c1ccccc1)c1ccc([N+](=O)[O-])cc1,-2,10,9,-10,-8,7
O=C(O)c1cccc(-c2ccc(/C=C3/SC(=Nc4ccccc4)N(Cc4cccnc4)C3=O)o2)c1,48*,64*,-34,nt,36,-10
Cc1ccccc1NC(=S)NC(=O)/C=C/c1ccco1,8,22,-14,2,6,13
Cc1ccc(C(=O)NCC(=O)Nc2cccc(C(F)(F)F)c2)cc1,119,+,-1,-5,-3,-11
Cc1cc2cc(CN3C(=O)c4ccccc4C3=O)ccc2n1C,10,94,-8,-18,-17,48*
Cn1c(O)c(/C=N/NC(=O)c2cc3ccccc3cc2O)c2ccccc21,-1,9,-14,-3,-5,-109
COc1cc(C#N)ccc1OCC(=O)Nc1cccc(S(=O)(=O)N(C)c2ccccc2)c1,nt,nt,nt,nt,nt,-36
O=C(C1=C[C@H](c2csc3ccccc23)C[C@H](OCc2ccc(CO)cc2)O1)N1CCN(Cc2ccc3c(c2)OCO3)CC1,-16,-8,-15,5,-35,4
Cc1ccc(N(Cc2ccccc2)C(=O)Cc2ccc(S(=O)(=O)N3CCOCC3)s2)cc1,nt,nt,nt,nt,nt,-5
O=C(COC(=O)c1c(F)cccc1F)Nc1ccc2[nH]c(=O)[nH]c2c1,11,57*,-2,-6,-7,-14
c1ccc(Cn2c(SCc3cn4cccnc4n3)nnc2-c2ccco2)cc1,-4,1,-9,4,0,-43
CC(C)c1ccc(CN2CCC2(C)C(=O)Nc2cnc3ccccc3c2)cc1 (centres undefined),nt,nt,nt,nt,nt,-3
CC(=O)Nc1ccc(C(=O)/C=C/c2ccco2)cc1,3.8*,?,-10,4,20,10
COc1ccc(N)cc1-n1c(C)ccc1C,67,85,-3,-3,-2,23
